Assay results taken from ChEMBL document CHEMBL1124384, “Deaminoteicoplanin and its derivatives. Synthesis, antibacterial activity, and binding strength to Ac-D-Ala-D-Ala” (J Med Chem, 1989).
Converted amounts (≈) assume the structure as drawn.

How the values were obtained:
[1] = test system: Staphylococcus aureus; test: Minimal inhibitory concentration of compound against Staphylococcus aureus Tour in an inoculum of 10e6 cfu/mL; assay type: functional
How it was run: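 Twofold microtiter broth dilution in Iso-sensitest broth, with the inoculum raised to 10⁶ cfu/mL. After 18–24 h at 37 °C, MIC was read as the lowest concentration giving no visible growth.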

[2] = test system: Staphylococcus aureus; test: Minimal inhibitory concentration of compound against Staphylococcus aureus Tour; assay type: functional
How it was run: (§1)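 Broth MIC by 2-fold serial dilution in microtiter format, in Iso-sensitest broth, with a final inoculum of about 10⁴ cfu/mL. Plates were incubated 18–24 h at 37 °C. MIC was taken as the lowest concentration with no visible growth.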

[3] = test system: Staphylococcus epidermidis; test: Minimal inhibitory concentration of compound against […] ATCC 12228; assay type: functional
[4] = test system: Streptococcus pyogenes; test: Minimal inhibitory concentration of compound against Streptococcus pyogenes C203; assay type: functional
How it was run: (§2)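 Streptococci were tested by 2-fold broth microdilution in Todd-Hewitt broth, with a final inoculum of about 10⁴ cfu/mL. After 18–24 h at 37 °C, MIC was read as the lowest concentration with no visible growth.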

[5] = Association constant for compound at 31 degree C was determined; assay type: ADME
How it was run: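 UV difference spectroscopy at 31 °C. Antibiotic at 25 μM in 10% methanol/0.02 M sodium citrate buffer, pH 5, sat in sample and reference cells (4-cm path). Ac-D-Ala-D-Ala was added from a 4 mM stock to the sample cell, with buffer added to the reference. The absorbance change was read at 282–285 nm. K_A came from Scatchard plots, with antibiotic concentration set by UV at 279 nm.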

[6] = test system: Staphylococcus aureus; test: Minimal inhibitory concentration of compound against Staphylococcus aureus Tour determined in iso-sensitest broth supplemented with 30% bovine serum and an inoculum of 10e4 cfu/mL
[7] = test system: Streptococcus pneumoniae; test: Minimal inhibitory concentration of compound against Streptococcus pneumoniae UC41; assay type: functional; how it was run: as §2
[8] = test system: Enterococcus faecalis; test: Minimal inhibitory concentration of compound against Streptococcus faecalis AACC7080; assay type: functional
How it was run: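 For S. faecalis, 2-fold dilution MIC in a microtiter system using Iso-sensitest broth and a final inoculum of about 10⁴ cfu/mL. Incubation was 18–24 h at 37 °C. The endpoint was the lowest concentration without visible growth.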

[9] = test system: Staphylococcus aureus; test: Minimal inhibitory concentration of compound against Staphylococcus aureus; assay type: functional; how it was run: as §1

SMILES	MIC [1] [µg/mL]	MIC [2] [µg/mL]	MIC [3] [µg/mL]	MIC [4] [µg/mL]	KA [5] [M⁻¹]	MIC [6] [µg/mL]	MIC [7] [µg/mL]	MIC [8] [µg/mL]	MIC [9] [µg/mL]
O=C1Cc2ccc(O)c(c2)Oc2cc(O)cc(c2)[C@@H]2NC(=O)[C@@H](Cc3ccc(c(Cl)c3)Oc3cc4cc(c3O)Oc3ccc(cc3Cl)[C@@H](O)[C@@H]3NC(=O)[C@H](NC(=O)[C@@H]4NC2=O)c2ccc(O)c(c2)-c2c(O)cc(O)cc2[C@@H](C(=O)NC2CN4CCC2CC4)NC3=O)N1 (stereo partly drawn)	0.25 (≈ 0.193 µM)	0.12 (≈ 0.0929 µM)	0.12 (≈ 0.0929 µM)	0.12 (≈ 0.0929 µM)	22000	4 (≈ 3.1 µM)	0.12 (≈ 0.0929 µM)	0.25 (≈ 0.193 µM)	
CCCCCCCCCC(=O)N[C@@H]1[C@H](Oc2c3cc4cc2Oc2ccc(cc2Cl)[C@@H](O[C@@H]2O[C@@H](CO)[C@@H](O)[C@H](O)[C@@H]2NC(C)=O)[C@@H]2NC(=O)[C@H](NC(=O)[C@@H]4NC(=O)[C@H]4NC(=O)[C@@H](Cc5ccc(c(Cl)c5)O3)NC(=O)Cc3ccc(O)c(c3)Oc3cc(O)cc4c3)c3ccc(O)c(c3)-c3c(O[C@H]4O[C@H](CO)[C@@H](O)[C@@H](O)[C@@H]4O)cc(O)cc3[C@@H](C(=O)O)NC2=O)O[C@@H](CO)[C@@H](O)[C@@H]1O	2 (≈ 1.07 µM)		0.12 (≈ 0.0644 µM)	0.12 (≈ 0.0644 µM)	130000	8 (≈ 4.29 µM)	0.25 (≈ 0.134 µM)	0.5 (≈ 0.268 µM)	0.5 (≈ 0.268 µM)
CCCCCCCCCC(=O)N[C@@H]1[C@H](Oc2c3cc4cc2Oc2ccc(cc2Cl)[C@@H](O[C@@H]2O[C@@H](CO)[C@@H](O)[C@H](O)[C@@H]2NC(C)=O)[C@@H]2NC(=O)[C@H](NC(=O)[C@@H]4NC(=O)[C@H]4NC(=O)[C@@H](Cc5ccc(c(Cl)c5)O3)NC(=O)[C@H](N)c3ccc(O)c(c3)Oc3cc(O)cc4c3)c3ccc(O)c(c3)-c3c(O[C@H]4O[C@H](CO)[C@@H](O)[C@@H](O)[C@@H]4O)cc(O)cc3[C@@H](C(=O)O)NC2=O)O[C@@H](CO)[C@@H](O)[C@@H]1O	0.5 (≈ 0.266 µM)	0.12 (≈ 0.0638 µM)	0.25 (≈ 0.133 µM)	0.06 (≈ 0.0319 µM)	1100000	0.5 (≈ 0.266 µM)	0.06 (≈ 0.0319 µM)	0.12 (≈ 0.0638 µM)	
CN(C)CCCNC(=O)[C@H]1NC(=O)[C@H]2NC(=O)[C@H](NC(=O)[C@@H]3NC(=O)[C@H]4NC(=O)[C@@H](Cc5ccc(c(Cl)c5)Oc5cc3cc(c5O)Oc3ccc(cc3Cl)[C@H]2O)NC(=O)Cc2ccc(O)c(c2)Oc2cc(O)cc4c2)c2ccc(O)c(c2)-c2c(O)cc(O)cc21	0.12 (≈ 0.0946 µM)	0.12 (≈ 0.0946 µM)	0.12 (≈ 0.0946 µM)	0.12 (≈ 0.0946 µM)		4 (≈ 3.15 µM)	0.2 (≈ 0.158 µM)	0.12 (≈ 0.0946 µM)	
CC(=O)N[C@@H]1[C@H](O[C@@H]2c3ccc(c(Cl)c3)Oc3cc4cc(c3O)Oc3ccc(cc3Cl)C[C@H]3NC(=O)Cc5ccc(O)c(c5)Oc5cc(O)cc(c5)[C@H](NC3=O)C(=O)N[C@H]4C(=O)N[C@H]3C(=O)N[C@@H]2C(=O)N[C@H](C(=O)O)c2cc(O)cc(O)c2-c2cc3ccc2O)O[C@@H](CO)[C@@H](O)[C@@H]1O	2 (≈ 1.44 µM)	2 (≈ 1.44 µM)	1 (≈ 0.721 µM)	8 (≈ 5.77 µM)		16 (≈ 11.5 µM)	2 (≈ 1.44 µM)	8 (≈ 5.77 µM)	
CCCCCCCCCC(=O)N[C@@H]1[C@H](Oc2c3cc4cc2Oc2ccc(cc2Cl)[C@@H](O[C@@H]2O[C@@H](CO)[C@@H](O)[C@H](O)[C@@H]2NC(C)=O)[C@@H]2NC(=O)[C@H](NC(=O)[C@@H]4NC(=O)[C@H]4NC(=O)[C@@H](Cc5ccc(c(Cl)c5)O3)NC(=O)[C@H](N)c3ccc(O)c(c3)Oc3cc(O)cc4c3)c3ccc(O)c(c3)-c3c(O[C@H]4O[C@H](CO)[C@@H](O)[C@@H](O)[C@@H]4O)cc(O)cc3[C@@H](C(=O)N(C)C)NC2=O)O[C@@H](CO)[C@@H](O)[C@@H]1O	0.12 (≈ 0.0629 µM)	0.12 (≈ 0.0629 µM)	0.06 (≈ 0.0315 µM)	0.06 (≈ 0.0315 µM)		0.5 (≈ 0.262 µM)	0.06 (≈ 0.0315 µM)	0.12 (≈ 0.0629 µM)	
N[C@H]1C(=O)N[C@@H]2Cc3ccc(c(Cl)c3)Oc3cc4cc(c3O)Oc3ccc(cc3Cl)[C@@H](O)[C@@H]3NC(=O)[C@H](NC(=O)[C@@H]4NC(=O)[C@@H](NC2=O)c2cc(O)cc(c2)Oc2cc1ccc2O)c1ccc(O)c(c1)-c1c(O)cc(O)cc1[C@@H](C(=O)O)NC3=O [TEICOPLANIN AGLYCON]	0.12 (≈ 0.1 µM)	0.06 (≈ 0.05 µM)	0.016 (≈ 0.0133 µM)	0.12 (≈ 0.1 µM)	180000	0.25 (≈ 0.209 µM)	0.12 (≈ 0.1 µM)	0.12 (≈ 0.1 µM)	
